Drawing on ChEMBL document CHEMBL1123758, “Thromboxane synthetase inhibitors and antihypertensive agents. 3. N-[(1H-imidazol-1-yl)alkyl]heteroaryl amides as potent enzyme inhibitors” (J Med Chem, 1987), this text covers Activity, inhibition and IC50 for 55 molecules.

Assay [1] concerns Rattus norvegicus. Put plainly: Antihypertensive activity was measured in spontaneously hypertensive rats (SHR) at 100 mg/kg peroral dose (2 days); NA denotes inactive. It is filed as functional, organism-based. More on the design: dose 100 mg/kg. Put shortly:
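Male 16-week-old Okamoto SHR, mean arterial pressure about 170 mmHg. Dosed by gavage at 100 mg/kg (or less) as a suspension in 2% preboiled starch, with 0.9% NaCl loading at 25 mL/kg. A second identical dose without saline was given 24 h later. Mean arterial pressure was read at 28 h, using one to three rats. Active if ≤116 mmHg in one rat or a two-rat average ≤122 mmHg.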

Assay [2] concerns the target T1, Thromboxane-A synthase (Rattus norvegicus) (UniProt P49430).
T1 sequence (whole entry): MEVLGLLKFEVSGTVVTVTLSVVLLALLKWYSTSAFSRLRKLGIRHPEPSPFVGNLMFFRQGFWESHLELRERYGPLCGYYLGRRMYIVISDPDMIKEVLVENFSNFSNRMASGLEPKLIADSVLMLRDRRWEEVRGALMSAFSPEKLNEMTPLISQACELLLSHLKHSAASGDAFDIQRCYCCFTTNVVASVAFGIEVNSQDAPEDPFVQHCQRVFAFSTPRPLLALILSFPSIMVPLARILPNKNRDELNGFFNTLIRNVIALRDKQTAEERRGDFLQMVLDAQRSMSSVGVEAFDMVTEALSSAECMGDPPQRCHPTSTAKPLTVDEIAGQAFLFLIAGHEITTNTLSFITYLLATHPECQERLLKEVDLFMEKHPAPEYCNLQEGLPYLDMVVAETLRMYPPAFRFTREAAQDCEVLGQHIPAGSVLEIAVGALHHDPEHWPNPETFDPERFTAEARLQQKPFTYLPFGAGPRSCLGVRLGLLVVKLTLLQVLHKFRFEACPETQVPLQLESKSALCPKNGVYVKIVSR
Conditions: at 100 µM.

A further assay has as its target T2, Thromboxane-A synthase (Rattus norvegicus, UniProt P49430).
T2 sequence (P49430 whole entry): T1 sequence (whole entry)
The experiment in a line: Inhibition of thromboxane formation at a concentration of 10e -6 M.

In assay [3] the target is T1, Thromboxane-A synthase (Rattus norvegicus). The experiment in a line: Inhibition of thromboxane formation at a concentration of 10e -4 M. Put shortly:
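Washed SHR platelets in oxygenated Krebs phosphate buffer pH 7.4, (4.5-6.0) × 10^4 platelets/µL, with drug or vehicle, 10 min at 37 °C. Stopped on ice with citric acid. TXB2 in the supernatant was measured by direct RIA. Boiled-sample blanks were subtracted, then percent inhibition of TXB2 formation was calculated. Replicate number varies by entry.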

The test system of assay [4] is Rattus norvegicus. The experiment in a line: Antihypertensive activity was measured in spontaneously hypertensive rats (SHR) at 100 mg/kg peroral dose (2 days); active. The format is functional, organism-based. More on the design: dose 100 mg/kg. A digest of the protocol:
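Male Okamoto SHR, 16 weeks old, mean arterial pressure about 170 mmHg. Compound suspended in 2% preboiled starch at 50 mg/mL and given by gavage at 100 mg/kg or less with 0.9% NaCl loading (25 mL/kg). An identical dose without saline followed 24 h later. Mean arterial pressure was read 28 h after the first dose in one to three rats. Active: one rat ≤116 mmHg, or mean of two ≤122 mmHg.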

Calls of active or inactive are those of the source.

As a reminder, the inhibition is the drop in the measured response relative to a control, in per cent. Read a high inhibition as strong suppression. Take `O=C(NCCCCn1cncn1)c1ccco1`: in the assay with Rattus norvegicus [1], the outcome was inactive. Also, the inhibition in assay [2] worked out at 22%. For `O=C(NCCCCn1cncn1)c1ccc(Cl)s1`, in that order: “inactive” and 83%. The corresponding values for `O=C(NCCCn1ccnc1)c1ccc(Br)o1` are “inactive” and 82%. In assay [2], `O=C(NCCn1ccnc1)c1ccco1` came in with an inhibition of 65%. With `O=C(NCCCn1ccnc1)c1cc2cc(Cl)ccc2[nH]1`, the outcome with Rattus norvegicus [1] was inactive. In assay [2], this molecule gave an inhibition of 95%. The corresponding values for `Cn1c(C(=O)NCCCn2ccnc2)cc2ccccc21` are “inactive” and 89%. The corresponding values for `O=C(NCCCn1ccnc1)c1ccco1` are “inactive” and 97%. In general, IC50 refers to the concentration that inhibits the measured activity by half. A lower IC50 goes with higher potency. `O=C(NCCCCCCCCn1ccnc1)c1ccc(Cl)s1` registered a half-maximal inhibitory concentration (IC50) against Thromboxane-A synthase of 70 nM. The inhibition in assay [3] amounted to 96%. With `O=C(NCCCCn1ccnc1)c1ccc(Cl)nc1`, on Thromboxane-A synthase, the IC50 was 8000 nM. In assay [3], this molecule yielded an inhibition of 94%. As for `O=C(NCCCCn1ccnc1)c1cc2ccccc2[nH]1`, on Thromboxane-A synthase, half-maximal inhibition (IC50) required 40 nM. Further, the outcome in the assay on Rattus norvegicus [1] was inactive. In assay [2], this molecule displayed an inhibition of 100%. `O=C(NCCCn1ccnc1)c1ccc(Cl)s1`: the half-inhibitory concentration (IC50) against Thromboxane-A synthase amounted to 600 nM. For the same molecule, the inhibition in assay [2] came to 95%. The corresponding values for `CC(CCNC(=O)c1ccc(Cl)s1)n1ccnc1` (stereo unspecified) are 2000 nM and 100%.

On to `CC(CNC(=O)c1cc2cc(Cl)ccc2[nH]1)Cn1ccnc1` (stereo unspecified), for which, in assay [2], the inhibition was determined as 100%. In assay [3], `Cc1nccn1CCCNC(=O)c1ccc(Cl)nc1` registered an inhibition of 44%. Molecule `O=C(NCCCn1ccnc1)c1ccc([N+](=O)[O-])o1` came in with an inhibition in assay [2] of 64%. Further, the outcome in the assay with Rattus norvegicus [4] was Active. For `Cc1cn(CCCNC(=O)c2cc3cc(Cl)ccc3[nH]2)cn1`, the outcome in the assay with Rattus norvegicus [1] was inactive. In addition, in assay [2], the inhibition was 100%. In turn, `O=C(NCCCCn1ccnc1)c1cc2cc(Cl)ccc2[nH]1` showed an inhibition in assay [2] of 100%. At Thromboxane-A synthase, `CC(CCNC(=O)c1cc2cc(Cl)ccc2[nH]1)n1ccnc1` (stereo unspecified) returned an IC50 of 50 nM. In addition, in assay [2], the inhibition was 98%. Turning to `O=C(NCCCn1ccnc1)c1cccs1`, in the assay on Rattus norvegicus [1], the outcome was inactive. For the same molecule, in assay [2], the inhibition turned out to be 93%. Take `O=C(NCCCn1cncn1)c1ccc(Cl)s1`: in the assay with Rattus norvegicus [1], the result was inactive. In assay [2], this molecule came in with an inhibition of 64%. In the case of `O=C(NCCCn1cncn1)c1cccs1`, the outcome in the assay with Rattus norvegicus [1] was inactive. Besides, the inhibition in assay [2] was found to be 30%. On to `CC(CNC(=O)c1ccc(Cl)nc1)Cn1ccnc1` (stereo unspecified), for which the inhibition in assay [3] worked out at 98%. `CC(CCNC(=O)c1ccc(Cl)nc1)n1ccnc1` (stereo unspecified) registered an IC50 against Thromboxane-A synthase of 3000 nM. The inhibition in assay [3] came out at 98%. Take `O=C(NCCCn1ccnc1)c1cc(Br)c(Br)s1`: the IC50 against Thromboxane-A synthase came to 400 nM. The result with Rattus norvegicus [1] was inactive. Also, in assay [2], the inhibition was determined as 100%. In the case of `Cc1cn(CCCNC(=O)c2ccc(Cl)s2)cn1`, in the assay with Rattus norvegicus [1], the result was inactive. For the same molecule, the inhibition in assay [2] came out at 95%.

In assay [2], `O=C(NCCCn1ccnc1)c1cc2ccccc2[nH]1` returned an inhibition of 94%. In assay [2], `Cc1nccn1CCCNC(=O)c1ccc(Cl)s1` gave an inhibition of 78%. `O=C(NCCCCn1ccnc1)c1ccco1`: the result in the assay on Rattus norvegicus [1] was inactive. Moreover, in assay [2], the inhibition came to 87%. At Thromboxane-A synthase, `Cc1ccc(C(=O)NCCCn2ccnc2)s1` had a half-inhibitory concentration (IC50) of 1300 nM. Moreover, the result in the assay with Rattus norvegicus [1] was inactive. In assay [2], this molecule showed an inhibition of 96%. `O=C(NCCCn1ccnc1)c1cccnc1`: the outcome in the assay with Rattus norvegicus [1] was inactive. In assay [2], this molecule returned an inhibition of 83%. As for `COc1ccc2[nH]c(C(=O)NCCCn3ccnc3)cc2c1`, the outcome with Rattus norvegicus [1] was inactive. For the same molecule, the inhibition in assay [2] was 96%. The molecule `O=C(NCCCCn1ccnc1)c1cccs1` had an IC50 on Thromboxane-A synthase of 3000 nM. The molecule further came in with an inhibition in assay [2] of 95%. `O=C(NCCCn1ccnc1)c1cc2ccccc2o1` gave an IC50 at Thromboxane-A synthase of 300 nM. Moreover, the result in the assay on Rattus norvegicus [1] was inactive. For the same molecule, the inhibition in assay [2] was determined as 97%. Take `O=C(NCCCCn1ccnc1)c1sc2ccccc2c1Cl`: the result with Rattus norvegicus [1] was inactive. In assay [2], this molecule came in with an inhibition of 91%. `O=C(NCCCn1ccnc1)c1ccc(Cl)nc1` had an inhibition in assay [3] of 87%.

As to `O=C(NCCCCCn1ccnc1)c1ccc(Cl)nc1`, on Thromboxane-A synthase, inhibition was half-maximal at 3000 nM (IC50). Further, in assay [3], the inhibition was 100%.

`Cc1ccc2c(Cl)c(C(=O)NCCCn3ccnc3)sc2c1`: the outcome with Rattus norvegicus [1] was inactive. This molecule had an inhibition in assay [2] of 96%. In the case of `Cc1nccn1CCCNC(=O)c1cc2ccccc2n1C`, the result with Rattus norvegicus [1] was inactive. Moreover, the inhibition in assay [2] was found to be 56%.

With `Cc1cn(CCCNC(=O)c2cc3ccccc3[nH]2)cn1`, the outcome in the assay with Rattus norvegicus [1] was inactive. In addition, the inhibition in assay [2] was 100%. The corresponding values for `O=C(NC/C=C/Cn1ccnc1)c1ccc(Cl)s1` are “inactive” and 100%. Consider `O=C(NCCCn1ccnc1)c1cc2cc(Cl)ccc2s1`, for which it took 100 nM to reach half-maximal inhibition on Thromboxane-A synthase (IC50). For the same molecule, in the assay with Rattus norvegicus [1], the result was inactive. In assay [2], this molecule showed an inhibition of 100%. In turn, `O=C(NCCCCCn1ccnc1)c1cc2cc(Cl)ccc2[nH]1` displayed a 50% inhibitory concentration (IC50) against Thromboxane-A synthase of 7 nM. In assay [2], this molecule displayed an inhibition of 100%. Take `O=C(NCCCCCn1cncn1)c1ccc(Cl)s1`: in the assay with Rattus norvegicus [1], the result was inactive. In assay [2], this molecule yielded an inhibition of 100%. As to `Cc1cn(CCCNC(=O)c2cc3ccccc3n2C)cn1`, in the assay on Rattus norvegicus [1], the outcome was inactive. In addition, in assay [2], the inhibition was 85%. With `O=C(NCCCCn1ccnc1)c1ccc(Cl)s1`, at Thromboxane-A synthase, the IC50 came out at 200 nM. Besides, the inhibition in assay [2] was 99%. Turning to `O=C(NCCn1ccnc1)c1sc2ccccc2c1Cl`, the inhibition in assay [2] amounted to 70%. `O=C(NCCCCCn1ccnc1)c1ccc(Cl)s1` yielded a half-inhibitory concentration (IC50) against Thromboxane-A synthase of 200 nM. Also, the result with Rattus norvegicus [1] was inactive. Besides, in assay [2], the inhibition came out at 100%. As for `O=C(NCCCCCCCCn1ccnc1)c1cc2cc(Cl)ccc2[nH]1`, the half-inhibitory concentration (IC50) against Thromboxane-A synthase was 27 nM. The same molecule returned an inhibition in assay [3] of 93%. As to `O=C(NCCCn1ccnc1)c1sc2ccccc2c1Cl`, on Thromboxane-A synthase, the IC50 stood at 300 nM. Moreover, in assay [2], the inhibition came out at 100%. In the case of `Cc1cn(CCCNC(=O)c2ccc(Cl)nc2)cn1`, the inhibition in assay [3] is 86%.

`O=C(NCCCn1cncn1)c1cc2ccccc2o1`: the result in the assay with Rattus norvegicus [1] was inactive. Also, the inhibition in assay [2] amounted to 84%. The corresponding values for `O=C(NCCCn1ccnc1)c1sc2cc(F)ccc2c1Cl` are “inactive” and 96%.

`O=C(NCCCCCCn1ccnc1)c1ccc(Cl)s1` yielded an IC50 at Thromboxane-A synthase of 200 nM. Besides, in the assay on Rattus norvegicus [1], the outcome was inactive. The molecule also yielded an inhibition in assay [2] of 100%.

For the molecule `O=C(NCCCn1cnc(-c2ccccc2)c1)c1ccc(Cl)s1`, the result with Rattus norvegicus [1] was inactive. The molecule also yielded an inhibition in assay [2] of 70%. Turning to `O=C(NCCCn1ccnc1)c1cccnc1Cl`, the inhibition in assay [3] was found to be 64%.
